Data set [1] concerns the target UDP-N-acetylglucosamine 1-carboxyvinyltransferase (Escherichia coli K-12) (UniProt P0A749). As to the kind of experiment: Inhibition of recombinant Escherichia coli MurA assessed as residual activity at 500 uM using UDP-N-acetylglucosamine as substrate preincubated for 30 mins followed by substrate addition and measured by malachite green based colorimetric assay relative to control. The procedure, abridged:
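E. coli MurA at 500–625 μM with 30 min preincubation before substrate addition. Malachite green colorimetric read-out. Activity threshold was <50% residual activity.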

Data set [2] has the same target. In words: Inhibition of recombinant Escherichia coli MurA assessed as residual activity at 500 uM using UDP-N-acetylglucosamine as substrate and measured by malachite green based colorimetric assay relative to control. The procedure, abridged:
(§1)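 Screened at 500–625 μM with malachite green colorimetric read-out. Activity threshold was <50% residual activity.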

Data set [3] shares this target. As to the kind of experiment: Inhibition of recombinant Escherichia coli MurA assessed as residual activity at 500 uM using UDP-N-acetylglucosamine as substrate preincubated for 30 mins in presence of 1 mM DTT followed by substrate addition and measured by malachite green based colorimetric assay relative to control.
Data set [4] concerns the target Replicase polyprotein 1ab (Severe acute respiratory syndrome coronavirus 2) (UniProt P0DTD1). In words: Inhibition of recombinant SARS-CoV-2 3CLpro expressed in Escherichia coli NiCo21(DE3) assessed as residual activity at 500 uM using DABCYL-KTSAVLQSGFRKME-EDANS as substrate preincubated for 30 mins followed by substrate addition and measured by FRET assay relative to control. The procedure, abridged: (§2)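 Kinetic fluorescence read-out of cleavage of a FRET substrate carrying a DABCYL–EDANS pair. Compounds were tested at 500–625 μM, and <50% residual activity was taken as the activity threshold. To exclude false positives, absorbance at the excitation and emission wavelengths and autofluorescence of the compounds were measured.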

For data set [5] the target is unchanged. As to the kind of experiment: Inhibition of recombinant SARS-CoV-2 3CLpro expressed in Escherichia coli NiCo21(DE3) assessed as residual activity at 500 uM using DABCYL-KTSAVLQSGFRKME-EDANS as substrate preincubated for 30 mins in presence of 1mM DTT followed by substrate addition and measured by FRET assay relative to control. The procedure, abridged:
as §2

The test system of data set [6] is Mycobacterium tuberculosis. As to the kind of experiment: Inhibition of Mycobacterium tuberculosis MetAP1a assessed as residual activity at 625 uM using L-methionine 7-amido-4-methylcoumarin as fluorogenic substrate and measured by fluorescence based assay. The procedure, abridged: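 Kinetic fluorescence assay in which the enzyme hydrolyses L-methionine 7-amido-4-methylcoumarin to fluorescent 7-amino-4-methylcoumarin. Compounds were tested at 500–625 μM, and activity was called at <50% residual activity. Spectral interference was checked by measuring absorbance at the excitation and emission wavelengths and compound autofluorescence.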

Data set [7] addresses D-alanine--D-alanine ligase B (Escherichia coli K-12) (UniProt P07862). As to the kind of experiment: Inhibition of recombinant Escherichia coli DdlB assessed as residual activity at 500 uM using D-alanine as substrate incubated for 20 mins and measured by malachite green based colorimetric assay relative to control. The procedure, abridged: as §1
Data set [8] can be described thus: Aqueous stability of the compound at pH 7.4 measured after 60 mins by spectrophotometric analysis. Particulars: buffer, pH 7.4, 1 h. The class given is physicochemical. The procedure, abridged:
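Followed by spectrophotometry as changes in the compound absorption spectrum over time in 50 mM Tris-HCl pH 7.4, 0.5 mM EDTA, read after 60 min in 96-well microplate format. Compounds with low absorbance were not evaluated.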

Data set [9] is described as follows: Redox activity of compound assessed as redox index at 100 uM measured by HRP-PR assay. Format: physicochemical. The procedure, abridged:
(§3)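 H2O2 from redox cycling, with or without DTT, detected with horseradish peroxidase-phenol red (HRP-PR).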

A short description of data set [10]: Redox activity of compound assessed as redox index at 100 uM in presence of 1 mM DTT measured by HRP-PR assay. The class given is physicochemical. The procedure, abridged:
as §3

Data set [11] in a line: Redox activity of compound assessed as redox index at 100 uM measured by H2DCFDA assay. Format: physicochemical. The procedure, abridged: (§4)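 Reactive oxygen species, with or without the reducing agent TCEP, detected with the fluorescent probe H2DCFDA. Compound spectral interference (autofluorescence) checked under the assay conditions.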
The nature of data set [12]: Redox activity of compound assessed as redox index at 100 uM in presence of 100 uM TCEP measured by H2DCFDA assay. Format: physicochemical. The procedure, abridged: as §4
Data set [13] in a line: Redox activity of compound assessed as redox index at 10 uM measured by resazurin assay. Format: physicochemical. The procedure, abridged: (§5)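 Free radicals formed by redox cycling with DTT detected with resazurin by fluorimetric read-out. Spectral interference checked.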
Background: The colour change of resazurin is a common sign of viable cells or microbes.

The nature of data set [14]: Redox activity of compound assessed as redox index at 1 uM measured by resazurin assay. The class given is physicochemical. The procedure, abridged:
as §5

The nature of data set [15]: Thiol reactivity of compound measured by TNB2- assay. The class given is physicochemical. The procedure, abridged:
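Reactivity toward the thiol surrogate TNB2– in a nonproteinaceous setting without TCEP. Reversibility tested by adding TCEP and checking that absorbance was restored.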

Results on eleven molecules are retold here after ChEMBL document CHEMBL5104216, “Fragment-Sized Thiazoles in Fragment-Based Drug Discovery Campaigns: Friend or Foe?” (ACS Med Chem Lett, 2022).

Chain of UDP-N-acetylglucosamine 1-carboxyvinyltransferase (Escherichia coli K-12) (P0A749 whole entry): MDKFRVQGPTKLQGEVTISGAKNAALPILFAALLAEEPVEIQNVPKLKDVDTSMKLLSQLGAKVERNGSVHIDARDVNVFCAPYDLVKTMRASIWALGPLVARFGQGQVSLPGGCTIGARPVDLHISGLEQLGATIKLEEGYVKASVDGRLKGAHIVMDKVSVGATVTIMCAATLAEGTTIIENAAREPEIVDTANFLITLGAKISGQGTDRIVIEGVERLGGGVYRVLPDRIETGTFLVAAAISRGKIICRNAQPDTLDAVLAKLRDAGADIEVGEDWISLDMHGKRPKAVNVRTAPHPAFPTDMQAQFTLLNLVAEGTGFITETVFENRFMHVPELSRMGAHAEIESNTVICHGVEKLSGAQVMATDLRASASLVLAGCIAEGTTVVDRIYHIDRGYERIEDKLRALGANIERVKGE

For `N#Cc1cnc(Br)s1`, the Activity in data set [1] was determined as 94.3%; in data set [2] it was 96%; in [3] it was 100%; in [4] it was 101%; in data set [5], 75.5%; in [6], 128%. The Activity in data set [7] is 94%; in data set [15], “Active”. For the same molecule, in data set [8], the Stability entry is reported as “Stable”. In addition, the Activity_index is given as 1 in data set [9]; 1 in data set [10]; 1 in data set [11]; 0.8 in data set [12]; 1 in data set [13]; 0.9 in data set [14].
For the molecule `N#Cc1cnc(NC(=O)C(=O)O)s1`, the Activity stood at 90.6% in data set [1]; 112% in [2]; 114% in data set [3]; 104% in [4]; 97.6% in data set [5]; 150% in data set [6]. For the same molecule, the Activity in data set [7] is 105%; in data set [15], “Active”. In addition, in [8], the Stability entry is on record as “Stable”. In addition, the Activity_index in data set [9] turned out to be 1; in data set [10], 1; in data set [11], 0.9; in [12], 0.7; in data set [13], 0.9; in data set [14], 0.9.
For `CCOC(=O)c1sc(Br)nc1C`, the Activity was 9.1% in data set [1]; 19.5% in data set [2]; 103% in data set [3]; 91.6% in data set [4]; 85.8% in data set [5]; 115% in data set [6]. Further, the figures for the Activity in [7] and in data set [15] were 93% and “Active”, respectively. The Stability result in [8] was “Unstable”. For the same molecule, the Activity_index came out at 1 in data set [9]; 1 in [10]; 1.3 in [11]; 1.3 in [12]; 0.9 in [13]; 0.9 in data set [14].
As for `O=S(=O)(Cc1ccccc1)Nc1nccs1`, the Activity in data set [1] was 0%; in data set [2], 0%; in data set [3] it was 94%; in data set [4] it was 20%; in data set [5] it was 82.8%; in [6], 45.2%. The Activity is 93% in data set [7] and “Active” in data set [15]. Besides, the Stability result in data set [8] is on record as “Stable”. The Activity_index in data set [9] was 0.8; in data set [10], 1; in data set [11] it was 22.2; in [12], 10.2; in [13] it was 2; in data set [14], 1.
As to `O=C(O)c1csc(Nc2cccc3ncccc23)n1`, the Activity was 0% in data set [1]; 1.4% in data set [2]; 80.9% in [3]; 42.7% in data set [4]; 41.2% in data set [5]; 36.8% in data set [6]. The Activity in data set [7] is 82%; in data set [15] it was “Active”. Further, the Stability entry in data set [8] is “Stable”. Moreover, the Activity_index in [9] is recorded as 1; in data set [10] it was 1; in [11], 1.3; in [12], 1.6; in data set [13], 2.4; in data set [14], 1.
On to `Nc1ncc(Br)s1`, for which the Activity was found to be 9% in data set [1]; 21.1% in data set [2]; 100% in data set [3]; 42.5% in data set [4]; 79.4% in [5]; 156% in [6]. The results for the Activity in data set [7] and in data set [15] were 91% and “Active”, respectively. In addition, the Stability result in data set [8] is given as “Stable”. The Activity_index in [9] is 1; in [10], 1; in data set [11] it was 1.6; in data set [12], 1.5; in data set [13], 1.1; in data set [14], 0.9.
As for `O=C(O)c1csc(-c2ccc(F)cc2)n1`, the Activity came to 12.8% in [1]; 58.7% in [2]; 90% in [3]; 82.6% in data set [4]; 88.1% in [5]; 141% in [6]. Besides, the Activity is 94% in [7] and “Active” in data set [15]. Also, the Stability result in data set [8] is “Stable”. For the same molecule, the Activity_index in data set [9] came out at 0.8; in data set [10], 1; in [11], 1.1; in data set [12] it was 0.8; in [13], 0.9; in data set [14], 0.9.
With `Cc1cnc(N)s1`, the Activity in [1] was determined as 85.2%; in data set [2] it was 95.2%; in data set [3], 94.6%; in [4] it was 88%; in data set [5], 79.8%; in data set [6] it was 118%. The values for the Activity in data set [7] and in data set [15] were 92% and “Active”, respectively. Besides, in [8], the Stability entry is “Stable”. Further, the Activity_index in data set [9] worked out at 1; in data set [10] it was 1; in [11], 1.3; in data set [12] it was 1.3; in [13] it was 0.9; in [14], 1.
In the case of `O=C(O)C(=O)Nc1ncc(Br)s1`, the Activity in data set [1] came to 1.2%; in [2], 11.3%; in [3] it was 112%; in data set [4], 62.2%; in data set [5] it was 82.8%; in data set [6] it was 28.9%. In addition, the results for the Activity in data set [7] and in [15] were 94% and “Active”, respectively. The Stability entry in [8] is given as “Stable”. For the same molecule, the Activity_index in data set [9] is listed as 1; in [10], 1; in [11], 1; in data set [12] it was 1.2; in data set [13] it was 0.9; in data set [14], 0.9.
With `N#Cc1cnc(N)s1`, the Activity in [1] came out at 6.1%; in data set [2] it was 18.9%; in data set [3] it was 102%; in data set [4], 1.1%; in [5], 74.1%; in data set [6] it was 90.8%. Also, the results for the Activity in data set [7] and in [15] were 91% and “Active”, respectively. The Stability result in data set [8] is reported as “Stable”. In addition, the Activity_index in [9] is on record as 1; in data set [10], 1; in data set [11], 1; in data set [12] it was 0.8; in data set [13], 1.2; in data set [14] it was 0.9.
For the molecule `CCOC(=O)c1csc(N)n1`, the Activity was 9% in data set [1]; 18.6% in [2]; 105% in data set [3]; 18.9% in data set [4]; 76.3% in data set [5]; 93.7% in data set [6]. The Activity in data set [7] is 89%; in data set [15] it was “Active”. The Stability entry in [8] is “Stable”. Besides, the Activity_index is on record as 0.8 in [9]; 1 in data set [10]; 1.1 in data set [11]; 0.7 in [12]; 1 in data set [13]; 0.9 in [14].
